This is a sample that favours compounds with a hit; in the whole collection about 1.5% have one here.
S100A4 MyoIIA = S100A4-myosin IIA interaction inhibition | S100A4/TAMRA-MyoIIA peptide fluorescence polarization | 360,000 tested, 0.14% active | inhibition, % at 10.7 µM;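 active means mean inhibition of at least 70% across replicates, with every replicate also reaching that level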
Target sequence (P26447 whole entry, looked up): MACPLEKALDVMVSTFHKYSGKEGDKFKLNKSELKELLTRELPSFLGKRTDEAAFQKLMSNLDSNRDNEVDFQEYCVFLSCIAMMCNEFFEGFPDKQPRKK
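Material: S100A4 monomer protein / Buffer or medium: 50 mM HEPES pH 7.2, 10 mM CaCl2, 100 mM KCl / Times: 5 min incubation before reading / Benchmarks: neutral control DMSO, positive control TFP / Reagent: labelled myosin peptide probe, 5 nM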
MLL AF4-AF9 inh = inhibitors of human MLL-AF4/AF9 interaction. inhibition, % at 10 µM. AlphaScreen, biotin-AF4 peptide binding to FLAG-AF9. 350,000 tested, 0.47% active;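 active means every replicate reaching a set inhibition limit, whatever the replicate mean, cut at about 25% in these data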
RAD52 anneal inh = blocks human RAD52 DNA annealing. P43351. recombinant RAD52 DNA annealing, FRET fluorescence. inhibition, % at 18.7 µM. 360,000 tested, 0.46% active;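 active means every replicate showing at least 50% inhibition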
ERAP1 HTS inh = blocks human ERAP1 aminopeptidase activity; inhibition, % at 10.7 µM; 340,000 tested, 0.15% active; recombinant ERAP1, Leu-AMC fluorescence, 60 min; Q9NZ08; AID 652197;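 active means mean replicate inhibition of at least 30%, or all replicates individually reaching that 30% level; inactive means mean below 30% and not every replicate reaching it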
GSIS activator = GLuc luminescence reporter in INS-1E cells, primary screen for activators of glucose-dependent secretion of insulin | INS-1E GLuc reporter insulin secretion, 2-3 h | activation, % at 16.6 µM | 370,000 tested, 0.61% active | AID 743287;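 active means lowest replicate activation of at least 40%, so every replicate reaches that level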
Each line names hits and unclear results; the compound was inactive in the other large screens.

O=[N+]([O-])c1cccc(-c2cnc3ccccc3n2)c1	none
COCC(=O)Nc1ccc2c(c1)[C@@H]1C[C@H](CC(=O)NCc3ccccc3OC)O[C@H](CO)[C@@H]1O2	none
C[C@@H]1CCCCO[C@@H](CN(C)C(=O)C2CCCCC2)[C@@H](C)CN([C@H](C)CO)C(=O)c2cc(NC(=O)Nc3cccc4ccccc34)ccc2O1	S100A4 MyoIIA 108
Nc1nc(NCC2CCCO2)nc(Nc2cccc(F)c2)c1[N+](=O)[O-] (stereo not given)	MLL AF4-AF9 inh 31
C[C@@H]1CN([C@H](C)CO)S(=O)(=O)c2ccc(C3=CCCC3)cc2O[C@@H]1CN(C)C(=O)c1cnccn1	none
Clc1ccc(-c2ccnc(Oc3cc(Cl)ccc3Cl)n2)cc1	GSIS activator 85 (no result: S100A4 MyoIIA, MLL AF4-AF9 inh, RAD52 anneal inh, ERAP1 HTS inh)
CCC(C)n1c(SCC(=O)Nc2ccc3[nH]c(=O)[nH]c3c2)nc2ccccc2c1=O (stereo not given)	none
COc1cc2cnc(-c3ccsc3)cc2cc1OC	GSIS activator 50 (no result: ERAP1 HTS inh)
COc1cc2nc(N(CCCN(C)C)C(=O)c3ccc(S(=O)(=O)N4CCc5ccccc5C4)cc3)sc2cc1OC	none
C[C@@H]1CCCCO[C@@H](CN(C)C(=O)Nc2ccccc2)[C@@H](C)CN([C@@H](C)CO)C(=O)c2cc(NC(=O)Nc3ccc(C(F)(F)F)cc3)ccc2O1	MLL AF4-AF9 inh 35
C[C@H](CO)N1C[C@H](C)[C@@H](CN(C)C(=O)NC2CCCCC2)Oc2c(NC(=O)Cn3cnnn3)cccc2C1=O	none (no result: S100A4 MyoIIA, MLL AF4-AF9 inh, RAD52 anneal inh, ERAP1 HTS inh)
C/C=C1\COC(C(=O)NCc2cccc(OC)c2OC)(C(F)(F)F)C=C1C=C1CCCCC1 (stereo not given)	GSIS activator 73
O=C(NCCN1CCN(C(=O)c2cccc(Br)c2)CC1)C(=O)NCc1ccccc1	none
COc1ccc(-c2ccc(-c3noc(-c4ccco4)n3)c(OC)n2)cc1	GSIS activator 55 (no result: S100A4 MyoIIA, MLL AF4-AF9 inh, RAD52 anneal inh, ERAP1 HTS inh)
CC(Oc1ccccc1Cl)C(=O)Nc1ccc(S(=O)(=O)Nc2nccs2)cc1 (stereo not given)	MLL AF4-AF9 inh inconclusive, GSIS activator 87
Cc1ccc(S(=O)(=O)Nc2ccc3c(c2)C(=O)N([C@@H](C)CO)C[C@@H](C)[C@@H](CN(C)CC2CCCCC2)OCCCC[C@@H](C)O3)cc1	RAD52 anneal inh 56
COc1ccc(-c2cc(=O)oc3cc(OC(C)C(=O)NC(Cc4c[nH]c5ccc(O)cc45)C(=O)O)ccc23)cc1 (stereo not given)	ERAP1 HTS inh 30.7
CCCN1CCN(CCCNC(=O)c2cc3c(s2)-c2ccccc2OC3)CC1	none
COc1ccc(-c2ccc3c(c2)O[C@H](CN(C)Cc2cccnc2)[C@@H](C)CN([C@H](C)CO)S3(=O)=O)cc1	S100A4 MyoIIA 108
CCn1c(C)[n+](CC)c2ccc(S(=O)(=O)N(C)C)cc21	ERAP1 HTS inh 39
CCn1c(C)[n+](CC)c2ccc(C(=O)N(C)c3ccccc3)cc21	ERAP1 HTS inh 71
CCc1cccc(NC(=O)C2CCN(S(=O)(=O)c3ccc4[nH]c(=O)ccc4c3)CC2)c1	MLL AF4-AF9 inh 40
COc1ccc(-c2ccc(C#N)c(SCC(=O)NCc3ccco3)n2)cc1OC	GSIS activator 50.6
CO[C@@H]1CC[C@H]2CCOc3c(C#N)cccc3C(=O)N(C)C[C@H](C)C(=O)N(C)C[C@H]1O2	S100A4 MyoIIA 122.4
COc1ccc(NC(=O)N(C)C[C@@H]2OCCCC[C@H](C)Oc3ccc(NC(=O)CCCN(C)C)cc3C(=O)N([C@@H](C)CO)C[C@H]2C)cc1	none
CC(C)NC(=O)N(C)C[C@@H]1Oc2ncc(-c3ccc(C(=O)N(C)C)cc3)cc2C(=O)N([C@H](C)CO)C[C@@H]1C	none
COc1cccc(NC(=O)Nc2ccc3c(c2)C(=O)N(C)C[C@H](OC)[C@H](C)CN(C)[C@@H](C)CO3)c1	RAD52 anneal inh 93
COCCn1c(N)c(N(Cc2ccccc2)C(=O)C2=COCCO2)c(=O)[nH]c1=O	ERAP1 HTS inh 57.7
Cc1cccc(NC(=O)CN2C(=O)S/C(=C\C(=O)Nc3ccc(Cl)cc3)C2=O)c1	GSIS activator 199.3 (no result: S100A4 MyoIIA, MLL AF4-AF9 inh, RAD52 anneal inh, ERAP1 HTS inh)
C[C@@H]1CN([C@@H](C)CO)C(=O)c2ccccc2-c2ccccc2CO[C@@H]1CN(C)Cc1cccnc1	none (no result: S100A4 MyoIIA, MLL AF4-AF9 inh, RAD52 anneal inh, ERAP1 HTS inh)
CC(=O)c1cccc(N=Nc2c(C)[nH]c3ccccc23)c1	none (no result: S100A4 MyoIIA, MLL AF4-AF9 inh, RAD52 anneal inh, ERAP1 HTS inh)
Cc1ccc(S(=O)(=O)Nc2ccc3c(c2)C(=O)N([C@H](C)CO)C[C@H](C)[C@H](CN(C)CC2CCCCC2)OCCCC[C@@H](C)O3)cc1	RAD52 anneal inh 55
O=C(N[C@@H]1CC[C@H](CC(=O)N2CCOCC2)O[C@H]1CO)c1ccccn1	none
CNC(=O)C[C@@H]1CC[C@@H]2[C@H](COC[C@@H](O)CN2C(=O)Nc2ccc3c(c2)OCO3)O1	none
Cc1nc(CN2CCN(C(=O)NC3(c4ccccc4)CC3)CC2)cs1	none (no result: S100A4 MyoIIA, MLL AF4-AF9 inh, RAD52 anneal inh, ERAP1 HTS inh)
Cc1nc(Nc2nc(CSc3nc4ccccc4[nH]3)cc(=O)[nH]2)nc2ccccc12	none (no result: S100A4 MyoIIA, MLL AF4-AF9 inh, RAD52 anneal inh, ERAP1 HTS inh)
COc1ccc(C2CC(c3ccccc3O)=NN2C(=O)c2ccccc2)cc1OC (stereo not given)	MLL AF4-AF9 inh 41.1
CC(=O)N1C[C@@H]2C(c3ccccc3)[C@H](C1)N2C(C)=O (stereo not given in full)	none (no result: S100A4 MyoIIA, MLL AF4-AF9 inh, RAD52 anneal inh, ERAP1 HTS inh)
CC(=O)N1CC2(C1)[C@@H](c1ccc(-c3ccccc3C)cc1)[C@H](CO)N2C(C)=O	none (no result: S100A4 MyoIIA, MLL AF4-AF9 inh, RAD52 anneal inh, ERAP1 HTS inh)
